In the library only some 2.9% were active in any assay of this set; here they are far more common.
SF-1 act – SF-1 (human) activation. CHO-K1 Gal4-SF-1 LBD luciferase reporter; % increase over DMSO SF-1-specific signal. activation, % at 10 µM. hit rate 1.9% among 65,000. AID 522;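 active = activation above the mean activation of all tested compounds plus 3 SD, cut at about 50% in these data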
Target sequence (Q13285 whole entry, looked up, the tested form may be a part): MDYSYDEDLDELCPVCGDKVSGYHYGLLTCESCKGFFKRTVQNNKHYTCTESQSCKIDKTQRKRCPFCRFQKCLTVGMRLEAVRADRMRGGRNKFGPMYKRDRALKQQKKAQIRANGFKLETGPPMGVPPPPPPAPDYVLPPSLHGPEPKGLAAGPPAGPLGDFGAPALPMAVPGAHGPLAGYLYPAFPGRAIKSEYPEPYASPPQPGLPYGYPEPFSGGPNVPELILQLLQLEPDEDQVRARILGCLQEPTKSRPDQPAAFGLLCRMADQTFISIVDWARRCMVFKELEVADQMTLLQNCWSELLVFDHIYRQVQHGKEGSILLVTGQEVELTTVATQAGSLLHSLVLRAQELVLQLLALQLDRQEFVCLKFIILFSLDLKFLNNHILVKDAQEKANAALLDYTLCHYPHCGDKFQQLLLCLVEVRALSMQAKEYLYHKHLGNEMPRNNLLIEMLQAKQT
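Compound – one dose, 10 µM compound, 1% DMSO · Test system – transient Gal4-SF-1 LBD reporter, CHO-K1 · Input – 4,000 cells in each well · Read-out basis – percent activation relative to DMSO median and mock-transfected background · Replicates – single measurement per compound · Technique – steady-glow luciferase luminescence, read after 15 min reagent incubation · Timing – 20 h compound treatment, 37 °C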
HEK293 NFkB inh – inhibitors of the PMA/ionomycin-induced NF-kB reporter in HEK293 cells; HEK-293 NF-kB luciferase reporter, luminescence; inhibition, % at 3 µM; hit rate 0.21% among 62,000; AID 465;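 active = inhibition above the mean of all tested compounds plus 3 SD, cut at about 40% in these data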;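 also: 0% = stimulated DMSO wells and 100% = 10 µM reference inhibitor 5653914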
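Timing: 1 h pretreatment, 16 h stimulation, 37 °C; system: HEK-293 cells with stable firefly luciferase reporter driven by four HIV NF-kB elements; doses: 3 µM once, 0.30% DMSO; measured by: luciferase luminescence; control set: DMSO and 10 µM reference inhibitor; repeats: single test; reagent: PMA plus ionomycin mix as NF-kB-activating stimulus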
Jurkat tox 60K – reduces viability or proliferation of Jurkat cells; hit rate 1.2% among 56,000; inhibition, % at 4 µM; Jurkat E6.1 viability, ATP luminescence, 48 h;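 active = inhibition above the mean inhibition of all tested compounds plus 3 SD, cut at about 28% in these data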
MT1-MMP txn act – MT1-MMP promoter transcription activation; HT1080 MT1-MMP promoter luciferase reporter, luminescence, overnight; stronger effect = higher value; activation factor at 10 µM; hit rate 0.16% among 86,000;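 active = activation factor of at least 2 for MT1-MMP transcription at 10 µM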
RORA act – RORA (human) activation. P35398. CHO-K1 Gal4-RORA LBD luciferase reporter, luminescence; percent increase over mock-subtracted basal signal. activation, % at 10 µM. hit rate 1.5% among 65,000. AID 560;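 active = activation above the mean of all tested compounds plus 3 SD, cut at about 49% in these data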;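 also: 0% = DMSO-treated RORA cells and 100% = added signal equal to DMSO minus mock-transfected cells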
The depositor's hits bear a star.

Results for COCCn1c(C)cc(C(=O)COC(=O)c2cc3c(s2)CCC3)c1C ?
SF-1 act: 1.8; HEK293 NFkB inh: 14.7; Jurkat tox 60K: 2.9; MT1-MMP txn act: 1.5; RORA act: -15.6

What do the screens show for `O=C(Nc1ccc2c(c1)OCO2)C1(S(=O)(=O)c2ccc(Cl)cc2)CC1`?
SF-1 act: -2.5; HEK293 NFkB inh: 13.3; Jurkat tox 60K: 1.2; MT1-MMP txn act: 1.3; RORA act: -5.8

Results for Nc1nc2ccccc2n1C(=O)CCc1ccccc1 ?
SF-1 act: 67.3*; HEK293 NFkB inh: -25.0; Jurkat tox 60K: 15.1; MT1-MMP txn act: 1.9; RORA act: 45.2

How did O=C(Nc1cccc(Br)c1)c1ccn[nH]1 do in these assays?
SF-1 act: 31.3; HEK293 NFkB inh: 14.0; Jurkat tox 60K: 1.2; MT1-MMP txn act: 1.7; RORA act: 54.2*

How did CCOc1ccc2nc(SCC(=O)c3cccs3)sc2c1 do in these assays?
SF-1 act: 54.0*; HEK293 NFkB inh: -21.2; Jurkat tox 60K: -1.0; MT1-MMP txn act: 1.3; RORA act: 26.0

Results for O=C(CSc1nnc(-c2ccc3c(c2)OCCO3)o1)N1CCCC1 ?
SF-1 act: 49.8*; HEK293 NFkB inh: -11.8; Jurkat tox 60K: 6.2; MT1-MMP txn act: 1; RORA act: 42.0

How did O=C(NCCc1c[nH]c2ccc(Cl)cc12)c1cccnc1 do in these assays?
MT1-MMP txn act: 1.4

Results for CC(C)c1nnc(NC(=O)c2cnccn2)s1 ?
SF-1 act: 50.7*; HEK293 NFkB inh: -13.0; Jurkat tox 60K: -13.6; MT1-MMP txn act: 1.4; RORA act: 32.2

Results for CCOCC(=O)Nc1nnc(C2CCCCC2)s1 ?
SF-1 act: 19.8; HEK293 NFkB inh: -5.1; MT1-MMP txn act: 1.4; RORA act: 50.5*

What do the screens show for `Cc1c(NC(=O)CSc2nnc3sc4ccccc4n23)c(=O)n(-c2ccccc2)n1C`?
SF-1 act: -6.8; HEK293 NFkB inh: 8.8; Jurkat tox 60K: -7.5; MT1-MMP txn act: 1; RORA act: -3.1

What do the screens show for `O=C(Nc1ccc(N2CCOCC2)cc1)Nc1ccc2nc(-c3ccco3)c(-c3ccco3)nc2c1`?
SF-1 act: -16.0; HEK293 NFkB inh: -20.8; Jurkat tox 60K: 83.4*; MT1-MMP txn act: 0.9; RORA act: -10.8

How did Nc1nc(-c2cccs2)cs1 do in these assays?
MT1-MMP txn act: 1.4

How did CCOc1cc(CNc2ncc(-c3ccc(OC)cc3)n2C)ccc1O do in these assays?
SF-1 act: 8.8; HEK293 NFkB inh: 17.6; Jurkat tox 60K: 3.3; MT1-MMP txn act: 1.1; RORA act: 8.0

Results for Cc1cnc(C(=O)Nc2nnc(C)s2)cn1 ?
SF-1 act: 1.1; HEK293 NFkB inh: 9.5; Jurkat tox 60K: -10.6; MT1-MMP txn act: 1.2; RORA act: -1.5

How did N#Cc1c(/N=C/c2cccs2)sc2c1CCC2 do in these assays?
SF-1 act: 31.2; HEK293 NFkB inh: -7.1; Jurkat tox 60K: 4.7; MT1-MMP txn act: 1.4; RORA act: -22.5

What do the screens show for `CC(C)C1N=C(c2ccc3c(c2)OCO3)CC(c2ccccc2O)N1` (centres undefined)?
MT1-MMP txn act: 2*

How did Cc1ccc(S(=O)(=O)N2CCC(C(=O)NCc3ccncc3)CC2)cc1 do in these assays?
MT1-MMP txn act: 1.2

What do the screens show for `c1csc(-c2ccc3ccccc3n2)c1`?
SF-1 act: 78.9*; HEK293 NFkB inh: -11.9; Jurkat tox 60K: -3.4; MT1-MMP txn act: 1.7; RORA act: 26.2

Results for CC1CCCC(C)N1C(=O)Cn1cc(/C=C2/C(=O)Nc3ccccc32)c2ccccc21 (centres undefined) ?
MT1-MMP txn act: 1.1

Results for CC(=O)c1c(C)[nH]c(C(=O)N2CCN(c3ccc(F)cc3)CC2)c1C ?
MT1-MMP txn act: 1.2

Assay outcomes from PubChem.
